Data reported in ChEMBL document CHEMBL1781959, “Synthesis and in vitro antitumor activity of substituted quinazoline and quinoxaline derivatives: search for anticancer agent” (Eur J Med Chem, 2011).

What was measured:
[1] = test system: DU-145; experiment: Cytotoxicity against human DU145 cells after 48 hrs by SRB assay; type: cell-based; conditions: du-145, 48 h
How it was run: (§1)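 NCI-60 five-dose screen in RPMI 1640 with 5% FBS and 2 mM L-glutamine; 5000–40,000 cells/well, 24 h pre-incubation. DMSO stocks diluted to 0.01, 0.1, 1, 10 and 100 μM final; 48 h at 37 °C, 5% CO2. Fixed with TCA (10% final adherent, 16% suspension), stained with 0.4% SRB, A515. GI50, TGI and LC50 taken from time-zero, control and test absorbances.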

[2] = test system: A549; experiment: Growth inhibition of human A549 cells after 48 hrs by SRB assay; type: functional; conditions: A549, 48 h
How it was run: (§2)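 NCI 60-panel five-dose assay at 0.01, 0.1, 1, 10 and 100 μM. Cells in RPMI 1640 with 5% FBS and 2 mM L-glutamine, preincubated 24 h, with time-zero plates TCA-fixed. Drug exposure 48 h at 37 °C. Read by SRB staining at 515 nm. GI50 is the concentration where [(Ti−Tz)/(C−Tz)]×100 = 50, taken from log concentration versus % growth curves.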

[3] = test system: MDA-MB-231; experiment: Cytotoxicity against human MDA-MB-231 cells after 48 hrs by SRB assay; type: cell-based; conditions: mda-mb-231, 48 h; how it was run: as §1
[4] = test system: COLO 205; experiment: Growth inhibition of human COLO205 cells after 48 hrs by SRB assay; type: functional; conditions: COLO 205, 48 h; how it was run: as §2
[5] = test system: MDA-MB-435; experiment: Growth inhibition of human MDA-MB-435 cells after 48 hrs by SRB assay; type: functional; conditions: MDA-MB-435, 48 h; how it was run: as §2
[6] = test system: NCI-H460; experiment: Growth inhibition of human NCI-H460 cells after 48 hrs by SRB assay; type: functional; conditions: NCI-H460, 48 h; how it was run: as §2
[7] = test system: TK-10; experiment: Growth inhibition of human TK10 cells after 48 hrs by SRB assay; type: functional; conditions: TK-10, 48 h
How it was run: (§3)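 NCI-60 panel cells grown in RPMI 1640 with 5% FBS and 2 mM L-glutamine, then seeded at 5000–40,000 cells/well by doubling time and preincubated for 24 h. Compound in DMSO was tested either at 10^-5 M alone or at 0.01–100 μM in five doses, for 48 h at 37 °C. Cells were fixed with cold TCA (10% final), stained with SRB, and read at 515 nm. GI50 was taken from % growth relative to time-zero and control wells.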

[8] = test system: BT-549; experiment: Cytotoxicity against human BT549 cells after 48 hrs by SRB assay; type: cell-based; conditions: bt-549, 48 h; how it was run: as §1
[9] = test system: MCF7; experiment: Cytotoxicity against human MCF7 cells after 48 hrs by SRB assay; type: cell-based; conditions: mcf7, 48 h; how it was run: as §1
[10] = test system: RXF 393; experiment: Growth inhibition of human RXF393 cells after 48 hrs by SRB assay; type: functional; conditions: RXF 393, 48 h; how it was run: as §2
[11] = test system: HCT-15; experiment: Growth inhibition of human HCT15 cells after 48 hrs by SRB assay; type: functional; conditions: HCT-15, 48 h; how it was run: as §2
[12] = test system: NCI-H23; experiment: Growth inhibition of human NCI-H23 cells after 48 hrs by SRB assay; type: functional; conditions: NCI-H23, 48 h; how it was run: as §2
[13] = test system: SK-MEL-2; experiment: Growth inhibition of human SK-MEL-2 cells after 48 hrs by SRB assay; type: functional; conditions: SK-MEL-2, 48 h; how it was run: as §3
[14] = test system: SF-268; experiment: Cytotoxicity against human SF268 cells after 48 hrs by SRB assay; type: cell-based; conditions: sf-268, 48 h; how it was run: as §1
[15] = test system: KM12; experiment: Cytotoxicity against human KM12 cells after 48 hrs by SRB assay; type: cell-based; conditions: km12, 48 h; how it was run: as §1
[16] = test system: HOP-62; experiment: Cytotoxicity against human HOP62 cells after 48 hrs by SRB assay; type: cell-based; conditions: hop-62, 48 h; how it was run: as §1
[17] = test system: PC-3; experiment: Cytotoxicity against human PC3 cells after 48 hrs by SRB assay; type: cell-based; conditions: pc-3, 48 h; how it was run: as §1
[18] = test system: M14; experiment: Cytotoxicity against human M14 cells after 48 hrs by SRB assay; type: cell-based; conditions: m14, 48 h; how it was run: as §1
[19] = test system: BT-549; experiment: Growth inhibition of human BT549 cells after 48 hrs by SRB assay; type: functional; conditions: BT-549, 48 h; how it was run: as §2
[20] = test system: SF-539; experiment: Cytotoxicity against human SF539 cells after 48 hrs by SRB assay; type: cell-based; conditions: sf-539, 48 h; how it was run: as §1
[21] = test system: OVCAR-3; experiment: Cytotoxicity against human OVCAR3 cells after 48 hrs by SRB assay; type: cell-based; conditions: ovcar-3, 48 h; how it was run: as §1
[22] = test system: HCT-116; experiment: Cytotoxicity against human HCT116 cells after 48 hrs by SRB assay; type: cell-based; conditions: hct-116, 48 h; how it was run: as §1
[23] = Cytotoxicity against human Hs 578T cells after 48 hrs by SRB assay; type: cell-based; how it was run: as §1
[24] = test system: OVCAR-4; experiment: Cytotoxicity against human OVCAR4 cells after 48 hrs by SRB assay; type: cell-based; conditions: ovcar-4, 48 h; how it was run: as §1
[25] = test system: DU-145; experiment: Growth inhibition of human DU145 cells after 48 hrs by SRB assay; type: functional; conditions: DU-145, 48 h; how it was run: as §2
[26] = test system: MDA-MB-435; experiment: Cytotoxicity against human MDA-MB-435 cells after 48 hrs by SRB assay; type: cell-based; conditions: mda-mb-435, 48 h; how it was run: as §1
[27] = test system: SF-539; experiment: Growth inhibition of human SF539 cells after 48 hrs by SRB assay; type: functional; conditions: SF-539, 48 h; how it was run: as §3
[28] = test system: OVCAR-5; experiment: Growth inhibition of human OVCAR5 cells after 48 hrs by SRB assay; type: functional; conditions: OVCAR-5, 48 h; how it was run: as §2
[29] = test system: 786-0; experiment: Growth inhibition of human 786-0 cells after 48 hrs by SRB assay; type: functional; conditions: 786-0, 48 h; how it was run: as §2
[30] = test system: SW-620; experiment: Cytotoxicity against human SW620 cells after 48 hrs by SRB assay; type: cell-based; conditions: sw-620, 48 h
How it was run: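 NCI-60 five-dose screen. Cells grown in RPMI 1640 with 5% FBS and 2 mM L-glutamine and pre-incubated 24 h; a time-zero plate is TCA-fixed. Drug added at 0.01, 0.1, 1, 10 and 100 µM (DMSO stock) for 48 h at 37 °C, 5% CO2. Fixed with cold TCA (10% final for adherent, 16% for suspension cells), stained with 0.4% SRB, A515. GI50, TGI and LC50 taken from dose-response curves.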

[31] = test system: UACC-62; experiment: Growth inhibition of human UACC62 cells after 48 hrs by SRB assay; type: functional; conditions: UACC-62, 48 h; how it was run: as §3
[32] = test system: KM12; experiment: Growth inhibition of human KM12 cells after 48 hrs by SRB assay; type: functional; conditions: KM12, 48 h; how it was run: as §2
[33] = test system: SF-295; experiment: Cytotoxicity against human SF295 cells after 48 hrs by SRB assay; type: cell-based; conditions: sf-295, 48 h; how it was run: as §1
[34] = test system: SK-MEL-2; experiment: Cytotoxicity against human SK-MEL-2 cells after 48 hrs by SRB assay; type: cell-based; conditions: sk-mel-2, 48 h; how it was run: as §1

With `O=c1c2ccccc2nc(-c2ccco2)n1/N=C/c1ccccc1Cl` the LC50 [1] was greater than 100 µM, the GI50 [2] was 4.78 µM and the TGI [2] was greater than 100 µM. The LC50 [3] was greater than 100 µM, the GI50 [4] was 4.96 µM and the TGI [4] was 34.1 µM. For the same compound, the GI50 [5] was 8.23 µM, the TGI [5] was 17 µM and the GI50 [6] was 3.45 µM. The TGI [6] was 8.41 µM, the GI50 [7] was 7.84 µM and the TGI [7] was greater than 100 µM. For the same compound, the LC50 [8] was 72.4 µM, the LC50 [9] was greater than 100 µM and the GI50 [10] was 11.6 µM. The TGI [10] was 42.6 µM, the GI50 [11] was 5.73 µM and the TGI [11] was greater than 100 µM. The GI50 [12] was 7.87 µM, the TGI [12] was greater than 100 µM and the GI50 [13] was 6.86 µM. It also gave a TGI [13] greater than 100 µM, an LC50 [14] greater than 100 µM and an LC50 [15] greater than 100 µM. The LC50 [16] was greater than 100 µM, the LC50 [17] was greater than 100 µM and the LC50 [18] was greater than 100 µM. It also gave a GI50 [19] of 2.92 µM, a TGI [19] of 6.8 µM and an LC50 [20] greater than 100 µM. For the same compound, the LC50 [21] was greater than 100 µM, the LC50 [22] was greater than 100 µM and the LC50 [23] was greater than 100 µM. It also gave an LC50 [24] greater than 100 µM, a GI50 [25] of 4.38 µM and a TGI [25] greater than 100 µM. For the same compound, the LC50 [26] was greater than 100 µM, the GI50 [27] was 3.28 µM and the TGI [27] was 21.2 µM. For the same compound, the GI50 [28] was 5.12 µM, the TGI [28] was greater than 100 µM and the GI50 [29] was 3.94 µM. It also gave a TGI [29] of 14.9 µM, an LC50 [30] greater than 100 µM and a GI50 [31] of 6.38 µM. The TGI [31] was greater than 100 µM, the GI50 [32] was 3.65 µM and the TGI [32] was 25.4 µM. For the same compound, the LC50 [33] was greater than 100 µM and the LC50 [34] was greater than 100 µM.
